In the library only some 3.7% were active in any assay of this set; here they are far more common.
CFTR F508del cor – CFTR F508del correction in bronchial cells; CFBE cells, YFP halide quenching; stimulated with forskolin plus potentiator P3; % fluorescence drop versus neutral controls; activity (quench increase), % at 7.58 µM; hit rate 0.36% among 350,000;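 active = mean added fluorescence quench of at least 8% versus neutral control, with both replicates also reaching 8%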;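 note: cells transiently co-express mutant CFTR-F508del with the halide-sensitive YFP; corrector assay measuring rescue of mutant channel to the surface after 24 h compound exposure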
ERAP1 HTS inh – blocks human ERAP1 aminopeptidase activity; inhibition, % at 10.7 µM; recombinant ERAP1, Leu-AMC fluorescence, 60 min; hit rate 0.15% among 340,000; Q9NZ08; AID 652197;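 active = mean replicate inhibition of at least 30%, or all replicates individually reaching that 30% level; inactive = mean below 30% and not every replicate reaching it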;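 note: 0% = neutral control wells and 100% = L-leucinethiol positive control wells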
DENV2 CPE – DENV2-induced cell death inhibition. DENV2-infected cells, cytopathic effect rescue, plate reader. CPE inhibition, % at 9.99 µM. hit rate 1.7% among 350,000; in the data active = CPE inhibition above about 20%, passing the limit was not always enough; tested in BHK-21 cells;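 note: 0% = median of neutral control wells and 100% = median of positive control wells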
E-sel inducer – induces E-selectin expression in human endothelial cells; P16581; HUVEC E-selectin immunofluorescence imaging; normalized: neutral wells 0, TNF-alpha wells 100; activation, % at 7.58 µM; hit rate 0.37% among 260,000; AID 686992;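 active = mean E-selectin-positive cell signal at least 10% of the positive control, reached in at least 60% of replicates, without over 20% cell loss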
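Material: HUVEC primary endothelial cells; Amount: 3,000 cells per well; Dosing: single concentration; Medium: EGM-2 growth medium on 0.1% gelatin-coated wells; Read-out basis: percent E-selectin-positive cells; Signal: immunofluorescence imaging; Control set: TNF-alpha, DMSO.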
FGF22 binding – FGF22 (human) thermal shift binding; Q9HCT0; activity (Tm shift, normalised), % at 9.99 µM; hit rate 1.5% among 340,000; recombinant FGF22 thermal shift, SYPRO orange fluorescence; percent of sucrose octasulfate shift, DMSO zero;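 active = mean Tm shift, scaled 0 neutral to 100 positive control, at about 1.3% or above, every replicate too, limit read from the data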
Target sequence (Q9HCT0 whole entry, looked up): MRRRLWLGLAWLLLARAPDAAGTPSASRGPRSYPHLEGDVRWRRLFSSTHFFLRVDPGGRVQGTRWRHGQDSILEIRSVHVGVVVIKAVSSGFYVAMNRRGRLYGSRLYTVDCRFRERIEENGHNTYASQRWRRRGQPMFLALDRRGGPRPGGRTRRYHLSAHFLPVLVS
The depositor's hits bear a star; / = no result given; ! = not confirmed by another sample.

SMILES	CFTR F508del cor	ERAP1 HTS inh	DENV2 CPE	E-sel inducer	FGF22 binding
C[C@H]1CCCCO[C@H](CN(C)C(=O)C2CCCCC2)[C@@H](C)CN([C@@H](C)CO)C(=O)c2cc(NC(=O)CCC(F)(F)F)ccc2O1	-3	-5	/	0	1
C[C@H]1CN([C@@H](C)CO)C(=O)c2cccc(NC(=O)NC3CCCCC3)c2O[C@@H]1CN(C)C(=O)Nc1ccc(F)cc1	2	1	5	0	0
CC(C)NC(=O)Nc1cccc2c1O[C@H](CN(C)C(=O)Nc1ccc(F)cc1)[C@H](C)CN([C@@H](C)CO)C2=O	2	-2	-10	1	0
COc1ccc(S(=O)(=O)Nc2ccc3c(c2)C(=O)N([C@H](C)CO)C[C@H](C)[C@@H](CN(C)C(=O)Nc2cccc4ccccc24)O3)cc1	2	-2	-10	64*	0
CC(C)(C)OC(=O)NCCCCCc1cn([C@@H](CO)C(=O)NCCCCCCCCCCC(=O)N2CCN(C(=O)OC(C)(C)C)CC2)nn1	-4	-4	-6	0	1.3*
C[C@H](CO)N1C[C@H](C)[C@H](CN(C)S(C)(=O)=O)OCCCC[C@H](C)Oc2ccc(NC(=O)Nc3ccc(C(F)(F)F)cc3)cc2C1=O	0	0	-1	0	-1
Cc1ccc(S(=O)(=O)N(C)C[C@H]2Oc3c(NC(=O)c4ccncc4)cccc3C(=O)N([C@@H](C)CO)C[C@H]2C)cc1	-2	-2	-1	0	0
CCc1cc2c(SCC#N)ncnc2s1	-1	-3	-3	/	43*
CNC[C@@H]1Oc2ccc(NS(=O)(=O)c3cccs3)cc2C(=O)N([C@H](C)CO)C[C@H]1C	-1	2	-1	0	0
C[C@H](CO)N1C[C@H](C)[C@H](CN(C)Cc2ccc(Cl)c(Cl)c2)Oc2c(NS(=O)(=O)c3cn(C)cn3)cccc2C1=O	-2	-2	4	38*	0
Fc1ccc(NC(=S)NN=Cc2ccccc2Cl)cc1	-5	4	-6	1	43*
COc1ccccc1CNC(=O)C[C@H]1C=C[C@@H](NC(=O)CN(C)C)[C@@H](CO)O1	1	-2	1	0	0
C[C@@H]1CCCCO[C@@H](CN(C)CC2CCCCC2)[C@@H](C)CN([C@@H](C)CO)C(=O)c2cc(NC(=O)Nc3cccc4ccccc34)ccc2O1	-3	-2	7	1	1.5*
COc1ccc(C(=O)/C=C/C(=O)N(Cc2ccccc2)C(C(=O)NC2CCCCC2)c2ccncc2)c(O)c1 (stereo not drawn)	3	-1	41*	/	0
CSc1nc2nc3c(cc2c(=O)n1-c1ccc(C)cc1)COC(C)(C)C3	4	4	-2	0	0
C/C=C/c1ccc([C@H]2[C@@H](CO)N(C(=O)C3CC3)[C@H]2CN(C)C(C)=O)cc1	-3	5	-3	0	0
CC(C)NC(=O)Nc1ccc2c(c1)C(=O)N([C@H](C)CO)C[C@H](C)[C@H](CN(C)S(=O)(=O)c1ccc(Cl)cc1)O2	1	0	12	0	0
COc1cccc(C(O)c2nc(-c3ccc(N(C)C)cc3)cs2)c1 (stereo not drawn)	1	-1	-11	/	0
CCNC(=O)C[C@H]1CC[C@@H]2[C@H](COc3ccc(NC(=O)C4CCCCC4)cc3C(=O)N2C)O1	3	0	-3	0	-1
CCOC(=O)c1oc2ccccc2c1NC(=O)c1ccco1	5	-1	7	-1	0
CSS(=O)(=O)c1cccc2cccnc12	0	85*	5	0	0
CN1CCN(C(=O)CCN2C(=O)S/C(=C/c3ccc(Cl)cc3)C2=O)CC1	1	-3	12	/	43*
COc1cc(/C=N/n2cc(-c3ccccc3)[nH]c2=S)cc(OC)c1O	-2	2	-1	/	0
Cc1nn(CC(=O)NC2CCS(=O)(=O)C2)c(C)c1S(=O)(=O)N(C)C (stereo not drawn)	1	-2	-3	/	0
COC(CN(C)C(=O)c1ccc(CS(=O)(=O)c2ccccc2C)o1)OC	0	-1	12	49*	0
SMILES	CFTR F508del cor	ERAP1 HTS inh	DENV2 CPE	E-sel inducer	FGF22 binding
Cc1cc(C)cc(C(=O)N[C@@H](C)C(=O)N2CCC3(CC2)NCCc2[nH]cnc23)c1	1	-4	8	/	43*
CC(C)NC(=O)Nc1ccc2c(c1)C(=O)N([C@@H](C)CO)C[C@H](C)[C@H](CN(C)Cc1ccc(C(=O)O)cc1)OCCCC[C@@H](C)O2	-3	-1	25*	0	-1
COc1cccc(-c2ccc3c(c2)O[C@@H](CN(C)Cc2cncnc2)[C@H](C)CN([C@H](C)CO)S3(=O)=O)c1	-2	2	7	0	0
Nc1nc2ccccc2n1Cc1ccc(Cl)c(Cl)c1	1	-3	33*	/	0
CCOC(=O)N(C)[C@H]1C[C@H]2c3[nH]c4ccccc4c3CCN2C(=O)[C@H]1[C@H](C)O	-3	-6	3	1	0
Cn1ncc2c(=O)n(/N=C/c3ccccc3)cnc21	-2	-1	10	/	44*
Cc1noc(C)c1S(=O)(=O)N(C)C[C@@H]1OCCCC[C@H](C)Oc2ccc(NC(=O)Nc3ccc(C(F)(F)F)cc3)cc2C(=O)N([C@H](C)CO)C[C@@H]1C	2	0	5	0	0
CC(C)CC(=O)NNC(=S)Nc1ccc(S(N)(=O)=O)cc1	0	7	-5	/	0
O=C(Cc1ccccc1)c1c[nH]c(C(=O)NCc2ccncc2)c1	0	3	13	/	43*
COc1ccc2c3c([nH]c2c1)[C@H](CO)N(C(=O)NC(C)C)CC31CCN(Cc2ccccc2)CC1	3	/	0	0	/
C[C@@H]1CN([C@H](C)CO)C(=O)c2cc(NC(=O)CCCCCC(=O)Nc3ccccc3N)ccc2O[C@@H]1CN(C)Cc1ccccc1	-1	1	2	0	0
COc1ccc(N2CCN(C(c3cccs3)C(C)NS(C)(=O)=O)CC2)cc1 (stereo not drawn)	-2	1	1	/	0
CN(C[C@@H]1N[C@H](CO)[C@H]1c1ccccc1)C(=O)c1ccccn1	8.6*	-2	-14	0	0
COc1ccc(-c2ccc3c(c2)S(=O)(=O)c2cccc(C(=O)NCCOc4ccccc4Cl)c2C3=O)cc1OC	0	2	22*	0	0
CN1CCN(C(=O)C2=C[C@H](c3ccc(C(F)(F)F)cc3)C[C@H](OCc3ccc(CO)cc3)O2)CC1	0	4	47*!	0	0
Cc1cccc(S(=O)(=O)N2C[C@@H]3[C@H](c4ccccc42)[C@H](CO)N3Cc2cccnc2)c1	5	-2	-8	0	-1
Cc1ccccc1Nc1nc(N)nc(-c2oc3ccccc3c2C)n1	-2	0	69*	/	0
C[C@@H]1CN([C@H](C)CO)C(=O)c2cccc(NC(=O)Nc3ccccc3)c2O[C@H]1CN(C)C(=O)Nc1ccccc1	1	2	52*	0	0

Screening results as filed in PubChem.
